The source of these data is ChEMBL document CHEMBL1649411, “Potent antitumor mimetics of annonaceous acetogenins embedded with an aromatic moiety in the left hydrocarbon chain part” (J Med Chem, 2011).

A value given as a limit tells only on which side of the number the result lay.

Data set [1] can be described thus: Cytotoxicity against human BEAS2B cells after 72 hrs by MTT assay. The format is cell-based, BEAS-2B. In short, it runs like this:
(§1)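 Cells were grown in DMEM with penicillin-streptomycin, L-glutamine and 10% FBS, then seeded at 5 × 10³ cells/well. MTT (5 mg mL^-1 stock) was added for 4 h, then dissolved in DMSO. A570 was read against a 690 nm reference, with at least four replicates. Inhibition was calculated versus blank-corrected vehicle control, giving GI50.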
Background: Tetrazolium dyes change colour on reduction, which living cells bring about.

In a further data set the test system is MCF7. The data set can be described thus: Cytotoxicity against human MCF7 cells after 72 hrs by MTT assay. Format: functional. Particulars: MCF7, 72 h. In short, it runs like this: as §1
A short description of data set [2]: Cytotoxicity against HLF after 72 hrs by MTT assay. The format is cell-based. Particulars: human, HLF cells. In short, it runs like this:
as §1

A further data set concerns A549. The data set can be described thus: Cytotoxicity against human A549 cells after 72 hrs by MTT assay. The conditions noted are these: A549, 72 h. The format is functional. The method in brief: as §1
The next data set deals with SGC-7901. The data set can be described thus: Cytotoxicity against human SGC7901 cells after 72 hrs by MTT assay. Format: functional. The conditions noted are these: SGC-7901, 72 h. In short, it runs like this:
as §1

A further data set concerns HT-29. The experiment in a line: Cytotoxicity against human HT-29 cells after 72 hrs by MTT assay. The conditions noted are these: HT-29, 72 h. The format is functional. In short, it runs like this:
(§2)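 Cells were maintained in F12/DMEM with penicillin-streptomycin, L-glutamine and 10% FBS, and plated at 5 × 10³ cells/well. Sixteen hours later, medium containing compound ([…]) or DMSO vehicle was added for 72 h. MTT (5 mg mL^-1 stock) was applied for 4 h and formazan dissolved in DMSO. Absorbance was read at 570/690 nm in at least quadruplicate. Growth inhibition versus blank-corrected controls gave GI50.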

A further data set has as its system HCT-116. The experiment in a line: Cytotoxicity against human HCT116 cells after 72 hrs by MTT assay. Format: functional. The conditions noted are these: HCT-116, 72 h. The method in brief: as §2

Broadly, the GI50 is the concentration at which growth is held to half of that of the control. Lower therefore signals more potent growth inhibition.

On to `CCCCCC[C@H](O)COCCOC[C@@H](O)CCCCC(O)CCCCCCCC1=C[C@H](C)OC1=O` (stereo partly specified), for which the GI50 at 72 h in data set [1] is > 100 µM; in data set [2], 11.1 µM. Besides, the GI50 with MCF7 was determined as 5.8 µM; in the data set with A549, 10.8 µM; in the data set on SGC-7901, 2 µM; with HT-29, 19.4 µM; in the data set on HCT-116 it was 4.2 µM.

`C[C@H]1C=C(CCCCCCCC(O)CCCC[C@H](O)COCCOC[C@@H](O)CCCCC2CCCCC2)C(=O)O1` (stereo partly specified): the figures for the GI50 at 72 h in data set [1] and in data set [2] were 61 µM and 5.5 µM, respectively. Further, the GI50 came out at 1.8 µM in the data set with MCF7; 4.5 µM with A549; 0.75 µM in the data set on SGC-7901; 5.4 µM in the data set with HT-29; 1.6 µM with HCT-116.

For the molecule `C[C@H]1C=C(CCCCCCCC(O)CCCC[C@H](O)COCCOC[C@@H](O)CCCc2ccccc2)C(=O)O1` (stereo partly specified), the results for the GI50 at 72 h in data set [1] and in data set [2] were > 100 µM and 7.4 µM, respectively. For the same molecule, the GI50 in the data set with MCF7 is 0.84 µM; in the data set with A549, 0.773 µM; with SGC-7901, 0.275 µM; in the data set on HT-29, 1.1 µM; with HCT-116 it was 0.394 µM.

On to `C[C@H]1C=C(CCCCCCCC(O)CCCC[C@H](O)COCCOC[C@@H](O)CCCc2cccc(O)c2)C(=O)O1` (stereo partly specified), for which the GI50 at 72 h in data set [1] and in data set [2] was > 100 µM throughout. In addition, the GI50 was 24.5 µM in the data set with MCF7; 6 µM with A549; 1 µM with SGC-7901; 69 µM in the data set on HT-29; 2.8 µM with HCT-116.

Regarding `COc1ccc(CCC[C@H](O)COCCOC[C@@H](O)CCCCC(O)CCCCCCCC2=C[C@H](C)OC2=O)cc1` (stereo partly specified), the GI50 at 72 h is > 100 µM in data set [1] and 11.3 µM in data set [2]. The GI50 in the data set on MCF7 was 23.3 µM; in the data set on A549, 4.5 µM; with SGC-7901, 0.198 µM; in the data set on HT-29 it was 4.3 µM; with HCT-116 it was 2.3 µM.

Consider `C[C@H]1C=C(CCCCCCCC(O)CCCC[C@H](O)COCCOC[C@@H](O)CCCc2ccc(-c3ccccc3)cc2)C(=O)O1` (stereo partly specified), for which the GI50 at 72 h in data set [1] and in data set [2] was > 100 µM each time. The GI50 in the data set on MCF7 was determined as 0.154 µM; with A549, 0.177 µM; with SGC-7901, 0.02 µM; in the data set on HT-29 it was 0.355 µM; in the data set with HCT-116, 0.134 µM.

In the case of `COc1ccc2cc(CCC[C@H](O)COCCOC[C@@H](O)CCCCC(O)CCCCCCCC3=C[C@H](C)OC3=O)ccc2c1` (stereo partly specified), the GI50 at 72 h is > 100 µM in data set [1] and 10 µM in data set [2]. Further, the GI50 was 12.6 µM in the data set on MCF7; 3.7 µM in the data set on A549; 0.082 µM in the data set with SGC-7901; 1.1 µM in the data set on HT-29; 1.1 µM with HCT-116.

`CCCCCCCCCC[C@H](O)COCCOC[C@@H](O)CCCCCCCCCCCCC1=C[C@H](C)OC1=O`: the GI50 at 72 h was 120 µM in data set [1] and 20.9 µM in data set [2]. Also, the GI50 worked out at 0.276 µM with MCF7; 0.305 µM in the data set with A549; 0.065 µM in the data set on SGC-7901; 0.291 µM in the data set on HT-29; 0.113 µM in the data set with HCT-116.
